Test results taken from ChEMBL document CHEMBL1132111, “Design and synthesis of novel alpha(1)(a) adrenoceptor-selective antagonists. 4. Structure-activity relationship in the dihydropyrimidine series” (J Med Chem, 1999).
Several values for one entry are separate records, joined by “and”; a condition that tells them apart may be missing. Equal values may be shown once.

What was measured:
[1] = target: T1, Alpha-1A adrenergic receptor (Homo sapiens, UniProt P35348); assay: Binding affinity against Alpha-1A adrenergic receptor (recombinant human receptor) using [3H]prazosin.
T1 sequence (P35348 whole entry): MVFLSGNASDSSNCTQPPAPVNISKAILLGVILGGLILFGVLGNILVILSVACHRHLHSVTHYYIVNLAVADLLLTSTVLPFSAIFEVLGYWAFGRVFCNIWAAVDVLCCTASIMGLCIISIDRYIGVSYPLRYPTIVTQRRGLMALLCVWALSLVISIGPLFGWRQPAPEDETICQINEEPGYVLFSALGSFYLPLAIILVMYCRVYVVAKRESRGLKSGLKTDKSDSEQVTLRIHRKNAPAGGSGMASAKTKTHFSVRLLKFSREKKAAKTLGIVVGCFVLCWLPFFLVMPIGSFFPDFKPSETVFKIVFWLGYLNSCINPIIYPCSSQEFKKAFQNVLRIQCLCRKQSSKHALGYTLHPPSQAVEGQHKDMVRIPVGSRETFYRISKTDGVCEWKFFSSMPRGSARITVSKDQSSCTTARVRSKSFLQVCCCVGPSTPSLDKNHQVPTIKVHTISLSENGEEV

[2] = target: T2, Alpha-1B adrenergic receptor (Homo sapiens, UniProt P35368); assay: Binding affinity against Alpha-1B adrenergic receptor (recombinant human receptor) using [3H]prazosin.
T2 sequence (P35368 whole entry): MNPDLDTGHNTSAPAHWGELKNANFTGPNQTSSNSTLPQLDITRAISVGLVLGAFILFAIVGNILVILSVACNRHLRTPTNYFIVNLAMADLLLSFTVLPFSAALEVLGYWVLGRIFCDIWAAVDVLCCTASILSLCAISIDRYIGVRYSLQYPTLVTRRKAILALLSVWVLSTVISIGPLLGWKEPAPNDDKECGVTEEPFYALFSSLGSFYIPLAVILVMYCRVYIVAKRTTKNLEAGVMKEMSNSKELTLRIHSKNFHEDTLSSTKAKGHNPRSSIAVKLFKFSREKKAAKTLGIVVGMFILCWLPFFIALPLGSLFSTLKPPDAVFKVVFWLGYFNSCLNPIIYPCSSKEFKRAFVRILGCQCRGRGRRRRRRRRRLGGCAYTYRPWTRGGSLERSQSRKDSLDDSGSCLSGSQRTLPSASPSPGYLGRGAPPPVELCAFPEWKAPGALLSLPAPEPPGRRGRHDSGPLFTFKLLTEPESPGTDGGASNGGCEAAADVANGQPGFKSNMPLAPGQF

[3] = target: T3, Alpha-1D adrenergic receptor (Homo sapiens, UniProt P25100); assay: Binding affinity against Alpha-1D adrenergic receptor (recombinant human receptor) using [3H]-prazosin.
T3 sequence (P25100 whole entry): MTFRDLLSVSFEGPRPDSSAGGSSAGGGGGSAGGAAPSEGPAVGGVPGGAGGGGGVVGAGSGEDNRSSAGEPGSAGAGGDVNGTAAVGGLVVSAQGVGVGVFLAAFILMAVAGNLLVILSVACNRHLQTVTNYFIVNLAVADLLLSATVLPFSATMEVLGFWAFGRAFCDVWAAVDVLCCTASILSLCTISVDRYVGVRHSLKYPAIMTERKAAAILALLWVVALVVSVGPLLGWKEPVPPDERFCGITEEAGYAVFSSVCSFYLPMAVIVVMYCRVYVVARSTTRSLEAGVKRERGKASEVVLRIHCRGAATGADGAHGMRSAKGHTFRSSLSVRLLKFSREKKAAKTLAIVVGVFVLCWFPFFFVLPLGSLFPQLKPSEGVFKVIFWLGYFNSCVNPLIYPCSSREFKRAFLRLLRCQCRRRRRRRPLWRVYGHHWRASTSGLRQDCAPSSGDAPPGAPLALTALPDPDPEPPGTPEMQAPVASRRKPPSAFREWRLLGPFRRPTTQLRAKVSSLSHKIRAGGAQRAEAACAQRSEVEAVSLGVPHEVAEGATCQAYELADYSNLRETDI

[4] = Selectivity against alpha-1a receptor over alpha-2a,b,c adrenoceptors
Procedure, shortened: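 Binding affinities (Ki, nM) measured at recombinant human α1a and α2a, α2b and α2c adrenoceptors; fold selectivity expressed as the ratio of α2 subtype Ki to α1a Ki.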

[5] = Selectivity for alpha-1a receptor against rat L-type calcium channel by [3H]nitrendipine binding
[6] = Bioavailability in rat; assay type: ADME, organism-based; details: in vivo
Rattus norvegicus [7] = assay: Area under curve at a peroral dose of 3 mg/kg in rat; assay type: ADME, organism-based; set-up: dose 3 mg/kg, route oral; details: in vivo, po
Procedure, shortened: (§1)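 Each compound dosed once intravenously at 1 mg/kg and orally at 3 mg/kg. Exposure read as plasma area under the concentration-time curve, reported in µmol min/L.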

[8] = Bioavailability in dog; assay type: ADME, organism-based, Canis lupus familiaris; details: in vivo
[9] = Plasma half life in dog; assay type: ADME, organism-based, Canis lupus familiaris
[10] = Plasma half life in rat; assay type: ADME, organism-based
Rattus norvegicus [11] = assay: Area under curve at an iv dose of 1 mg/kg in rat; assay type: ADME, organism-based; set-up: dose 1 mg/kg, route intravenous; details: in vivo; procedure, shortened: as §1
Rattus norvegicus [12] = species on record: Rattus norvegicus; assay: Antagonistic activity inhibiting phenylephrine induced contractions in isolated rat prostate.; assay type: functional, Prostate gland
[13] = target: T4, Alpha-1A adrenergic receptor (Rattus norvegicus, UniProt P43140); assay: Binding affinity against isolated rat prostate using [3H]- prazosin.; assay type: tissue-based, Prostate gland
T4 sequence (P43140 whole entry): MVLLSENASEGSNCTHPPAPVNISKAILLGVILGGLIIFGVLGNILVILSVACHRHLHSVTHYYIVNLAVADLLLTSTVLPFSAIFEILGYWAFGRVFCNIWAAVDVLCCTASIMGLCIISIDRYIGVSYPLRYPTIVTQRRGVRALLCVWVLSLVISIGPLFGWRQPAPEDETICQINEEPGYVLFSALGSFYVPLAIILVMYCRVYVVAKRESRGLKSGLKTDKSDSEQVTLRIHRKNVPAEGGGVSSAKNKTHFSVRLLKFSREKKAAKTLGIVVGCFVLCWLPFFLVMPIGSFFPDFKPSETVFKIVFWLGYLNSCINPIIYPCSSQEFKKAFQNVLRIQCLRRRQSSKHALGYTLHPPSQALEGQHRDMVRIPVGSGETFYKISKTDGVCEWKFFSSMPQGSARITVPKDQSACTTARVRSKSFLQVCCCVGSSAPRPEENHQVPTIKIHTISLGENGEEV

[14] = target: T3, Alpha-1D adrenergic receptor; assay: Binding affinity against isolated human aorta using [3H]- prazosin.; assay type: tissue-based
[15] = target: T1, Alpha-1A adrenergic receptor; assay: Binding affinity against isolated human prostate using [3H]- prazosin.; assay type: tissue-based, Prostate gland
Canis familiaris [16] = assay: Area under curve at an iv dose of 1 mg/kg in dog; assay type: ADME, organism-based, Canis lupus familiaris; set-up: dose 1 mg/kg, route intravenous; details: in vivo; procedure, shortened: as §1
[17] = Bioavailability in dog(iv: 1 mg/kg); assay type: ADME, organism-based, Canis lupus familiaris; details: in vivo
Canis familiaris [18] = assay: Area under curve at a peroral dose of 3 mg/kg in dog; assay type: ADME, organism-based, Canis lupus familiaris; set-up: dose 3 mg/kg, route oral; details: in vivo, po; procedure, shortened: as §1

SMILES	Ki [1]	Ki [2]	Ki [3]	Fold selective [4]	also measured
COC(=O)C1=C(C)N=C(C)N(CCCCCN2CCN(c3ccccc3C(=O)OC)CC2)C1c1ccc(F)c(F)c1 (centres undefined)	0.5 nM	34 nM	79 nM	> 100	
COCC1=NC(C)=C(C(=O)OC)C(c2ccc(F)c(F)c2)N1CCCCCN1CCC(C#N)(c2ccccc2)CC1 (centres undefined)	0.4 nM	310 nM	480 nM	> 700	
COC(=O)C1=C(C)N=C(C)N(CCCCN2CCC(C(=O)OC)(c3ccccc3)CC2)C1c1ccc(F)c(F)c1 (centres undefined)	3.6 nM	440 nM	610 nM	< 80	
COC(=O)C1=C(C)N=C(C)N(CCC[C@H](C)CN2CCC(C(=O)OC)(c3ccccc3)CC2)C1c1ccc(F)c(F)c1 (single isomer, unassigned; (+))	1.6 nM	430 nM	910 nM	< 50	
COC(=O)C1=C(C)N=C(C)N(Cc2cccc(CN3CCC(C(=O)OC)(c4ccccc4)CC3)c2)C1c1ccc(F)c(F)c1 (centres undefined)	6.8 nM	320 nM	570 nM	> 130	
COC(=O)C1=C(C)N=C(C)N(CCCCCN2CCC(C(=O)OC)(c3ccccc3)CC2)C1c1ccc(F)cc1F (centres undefined)	0.5 nM	160 nM	700 nM	> 1000	
COC(=O)C1=C(C)N=C(C)N(CCCCCN2CCC(c3ccccc3C(F)(F)F)CC2)C1c1ccc(F)c(F)c1 (centres undefined)	1.1 nM	500 nM	1100 nM		Selectivity [5]: < 100
COC(=O)C1=C(C)N=C(C)N(CCC[C@H](C)CN2CCN(c3ccccc3C(N)=O)CC2)C1c1ccc(F)c(F)c1 (some centres undefined)	3.5 nM	810 nM	1700 nM	< 100	
COC(=O)C1=C(C)N=C(C)N(CCCCCN2CCC(c3ccccc3)CC2)C1c1ccc(F)c(F)c1 (centres undefined)	0.4 nM	93 nM	220 nM	> 300	
COC(=O)C1=C(C)N=C(C)N(CCCCCN2CCN(c3ccccc3C(N)=O)CC2)C1c1ccc(F)c(F)c1 (centres undefined)	0.6 nM	240 nM	580 nM		bioavailability [6]: 21%; AUC (Rattus norvegicus [7]): 4 uM min l-1; bioavailability [8]: < 10%; half-life [9]: 240 min; half-life [10]: 126 min; AUC (Rattus norvegicus [11]): 5 uM min l-1; Kb (Rattus norvegicus [12]): 7 nM
COC(=O)C1=C(C)N=C(C)N(CCCCCN2CCC(C#N)(c3ccccc3)CC2)C1c1ccc(F)c(F)c1 (centres undefined)	1 nM	490 nM	1100 nM	> 300	
COC(=O)C1=C(C)N=C(C)N(CCCCCN2CCC(c3ccccc3)(c3ccccc3)CC2)C1c1ccc(F)c(F)c1 (centres undefined)	0.4 nM	100 nM	180 nM		Ki [13]: 0.97 nM; Ki [14]: 110 nM; Ki [15]: 0.33 nM; Kb (Rattus norvegicus [12]): 60 nM
COC(=O)C1=C(C)N=C(C)N(CCCCCN2CCC(c3ccc(C)cc3)(c3ccccc3C)CC2)C1c1ccc(F)c(F)c1 (centres undefined)	0.1 nM	250 nM	440 nM		bioavailability [6]: 17%; AUC (Rattus norvegicus [7]): 21 uM min l-1; AUC (Canis familiaris [16]): 11 uM min l-1; bioavailability [17]: 8%; AUC (Canis familiaris [18]): 8 uM min l-1; half-life [9]: 30 min; half-life [10]: 282 min; AUC (Rattus norvegicus [11]): 35 uM min l-1; Kb (Rattus norvegicus [12]): 27 nM
COC(=O)C1=C(C)N=C(C)N(CCC[C@@H](C)CN2CCN(c3ccccc3C(N)=O)CC2)C1c1ccc(F)c(F)c1 (single isomer, unassigned; (+))	20 nM	1500 nM	1700 nM	< 10	
COC(=O)C1=C(C)N=C(C)N(CCC[C@@H](C)CN2CCC(C#N)(c3ccccc3)CC2)C1c1ccc(F)c(F)c1 (some centres undefined)	22 nM	1700 nM	1600 nM	< 10	
COC(=O)C1=C(C)N=C(C)N(CCC[C@H](C)CN2CCC(C#N)(c3ccccc3)CC2)C1c1ccc(F)c(F)c1 (some centres undefined)	1.2 nM	480 nM	1100 nM	> 120	
COC(=O)C1=C(C)N=C(C)N(CCCCCN2CCN(c3ccccc3OC)CC2)C1c1ccc(F)c(F)c1 (centres undefined)	0.4 nM	67 nM	65 nM	< 100	
COC(=O)C1(c2ccccc2)CCN(CCCCCN2C(C)=NC(C)=C(C(N)=O)C2c2ccc(F)cc2F)CC1 (centres undefined)	4.2 nM	410 nM	690 nM	< 10	
CNC(=O)C1=C(C)N=C(C)N(CCCCCN2CCC(C(=O)OC)(c3ccccc3)CC2)C1c1ccc(F)cc1F (centres undefined)	14 nM	870 nM	1900 nM	< 80	
COC(=O)C1=C(C)N=C(C)N(CCCCCN2CCC(C(=O)OC)(c3ccccc3)CC2)C1c1ccc(F)c(F)c1 (centres undefined)		700 nM and 190 nM	550 nM and 180 nM		
COC(=O)C1=C(C)NC(=O)N(CCCCCN2CCC(C(=O)OC)(c3ccccc3)CC2)C1c1ccc(F)c(F)c1 (centres undefined)				> 1000	
COCC1=C(C(=O)OC)C(c2ccc(F)c(F)c2)N(CCCCCN2CCC(C#N)(c3ccccc3)CC2)C(C)=N1 (centres undefined)	0.4 nM	400 nM	680 nM	> 4000	
COC(=O)C1=C(C)N=C(C)N(CCCCCN2CCC(c3ccccc3OC)CC2)C1c1ccc(F)c(F)c1 (centres undefined)	0.3 nM	140 nM	120 nM	> 100	
